One may read the Ki as the dissociation constant of the complex between target and ligand, obtained from inhibition or displacement. Usually pKb stands for −log10 of the Kb, conventionally taken in molar units.

Test [1] addresses Muscarinic acetylcholine receptor M3 (Homo sapiens, UniProt P20309). Nature of the test: Binding affinity to cloned human muscarinic M3 receptor expressed in CHO cells. Format: cell-based. The note with it: for Log Ki: cho.
The target in test [2] is T1, Muscarinic acetylcholine receptor M2 (Homo sapiens, UniProt P08172).
T1 sequence (P08172 whole entry): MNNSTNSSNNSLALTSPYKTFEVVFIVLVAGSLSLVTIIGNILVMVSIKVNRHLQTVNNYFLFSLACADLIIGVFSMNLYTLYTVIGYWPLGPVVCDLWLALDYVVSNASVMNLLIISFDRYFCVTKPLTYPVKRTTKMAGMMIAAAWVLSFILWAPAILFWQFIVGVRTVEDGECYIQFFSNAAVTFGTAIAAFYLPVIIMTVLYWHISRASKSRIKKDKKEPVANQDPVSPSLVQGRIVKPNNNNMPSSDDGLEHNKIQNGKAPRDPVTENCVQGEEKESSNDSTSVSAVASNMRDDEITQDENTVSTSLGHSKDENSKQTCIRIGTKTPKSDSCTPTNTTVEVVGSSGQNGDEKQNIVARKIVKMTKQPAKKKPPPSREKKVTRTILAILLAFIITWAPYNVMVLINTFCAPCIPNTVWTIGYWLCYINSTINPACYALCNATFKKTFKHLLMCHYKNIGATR
Nature of the test: Binding affinity to cloned human muscarinic M2 receptor expressed in CHO cells. The test is classed as cell-based. Summed up: (§1)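 Membranes from CHO cells stably expressing human hm2, hm4 or hm5 receptors, at 70, 50 and 25 µg/mL protein respectively. 0.2 nM [3H]NMS displaced by unlabelled ligand for 120 min at room temperature, in 25 mM sodium phosphate with 5 mM MgCl2, pH 7.4. Rapid filtration, then scintillation counting. Mean of at least three experiments.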

For test [3], the target named is Muscarinic acetylcholine receptor M3 (Cavia porcellus) (UniProt Q8VH26). Nature of the test: Agonist potency at muscarinic M3 receptor in guinea pig ileum. Format: functional, tissue-based. Summed up:
(§2)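 Isolated guinea pig tissue contractions, measured against arecaidine propargyl ester control curves. Agonists: cumulative dose-response curve after a 30 min wash, responses as % of the control maximum. Antagonists: 60 min incubation, then a new agonist curve. Parallel time-control tissues were run. Values expressed as pD2 (-log ED50) with intrinsic activity, or as pKb (-log Kb).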

Test [4] shares this target. Nature of the test: Antagonist affinity at muscarinic M3 receptor in guinea pig ileum. Format: functional, tissue-based. The method, boiled down: as §2
Test [5] has as its target T2, Muscarinic acetylcholine receptor M2 (Homo sapiens) (UniProt P08172).
T2 sequence (whole entry): T1 sequence (P08172 whole entry)
Nature of the test: Agonist potency at muscarinic M2 receptor in guinea pig atrium. The test is classed as functional, tissue-based. Conditions: Cavia porcellus; Cardiac atrium; target entry is the homologue from another species. The method, boiled down:
(§3)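 Guinea pig left atria in PSS at 30 °C, paced by square-wave pulses (1 ms, 1 Hz, 5-10 V). Inotropic force recorded isometrically after 2 h equilibration, with cumulative dose-response curves to arecaidine propargyl ester as reference. Antagonists incubated 60 min after a 30 min wash, then the curve was repeated. Values given as pD2 with intrinsic activity, or as pKb.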

Test [6] addresses T3, Muscarinic acetylcholine receptor M5 (Homo sapiens, UniProt P08912).
T3 sequence (P08912 whole entry): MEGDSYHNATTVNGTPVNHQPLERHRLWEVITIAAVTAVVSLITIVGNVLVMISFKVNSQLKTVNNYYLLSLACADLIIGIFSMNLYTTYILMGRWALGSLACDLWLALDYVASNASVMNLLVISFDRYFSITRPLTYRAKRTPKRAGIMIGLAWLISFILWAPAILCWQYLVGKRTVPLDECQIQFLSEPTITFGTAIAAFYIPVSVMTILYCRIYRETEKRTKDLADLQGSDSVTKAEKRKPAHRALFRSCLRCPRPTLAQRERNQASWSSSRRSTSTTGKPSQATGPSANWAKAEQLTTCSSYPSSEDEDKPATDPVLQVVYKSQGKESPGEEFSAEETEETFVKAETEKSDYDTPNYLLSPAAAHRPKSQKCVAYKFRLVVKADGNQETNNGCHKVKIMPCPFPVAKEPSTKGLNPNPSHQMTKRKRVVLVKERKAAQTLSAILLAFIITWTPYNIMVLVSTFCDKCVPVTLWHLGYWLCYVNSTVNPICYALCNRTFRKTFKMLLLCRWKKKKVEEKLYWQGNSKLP
Nature of the test: Binding affinity to cloned human muscarinic M5 receptor expressed in CHO cells. Format: cell-based. The method, boiled down:
as §1

Test [7] deals with T4, Muscarinic acetylcholine receptor M4 (Homo sapiens, UniProt P08173).
T4 sequence (P08173 whole entry): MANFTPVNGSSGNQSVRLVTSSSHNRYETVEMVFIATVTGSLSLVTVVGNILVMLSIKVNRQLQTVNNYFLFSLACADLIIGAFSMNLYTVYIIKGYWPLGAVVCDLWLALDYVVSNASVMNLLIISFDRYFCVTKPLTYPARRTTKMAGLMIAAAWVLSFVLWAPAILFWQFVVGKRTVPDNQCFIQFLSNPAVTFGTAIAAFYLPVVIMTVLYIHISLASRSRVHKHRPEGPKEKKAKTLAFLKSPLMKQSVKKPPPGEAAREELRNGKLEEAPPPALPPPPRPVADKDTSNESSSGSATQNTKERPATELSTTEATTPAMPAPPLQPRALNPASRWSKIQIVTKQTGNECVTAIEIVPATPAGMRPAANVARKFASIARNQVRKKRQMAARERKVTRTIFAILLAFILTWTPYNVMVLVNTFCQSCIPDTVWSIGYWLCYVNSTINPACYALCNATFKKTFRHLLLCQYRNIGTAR
Nature of the test: Binding affinity to cloned human muscarinic M4 receptor expressed in CHO cells. Format: cell-based. The note with it: for Log Ki: cho. Summed up:
as §1

Test [8] deals with T2, Muscarinic acetylcholine receptor M2 (Homo sapiens). Nature of the test: Antagonist affinity at muscarinic M2 receptor in guinea pig atrium. Format: functional, tissue-based. Conditions: Cavia porcellus; Cardiac atrium; target entry is the homologue from another species. Summed up:
as §3

In test [9] the target is T5, Muscarinic acetylcholine receptor M1 (Homo sapiens) (UniProt P11229).
T5 sequence (whole entry): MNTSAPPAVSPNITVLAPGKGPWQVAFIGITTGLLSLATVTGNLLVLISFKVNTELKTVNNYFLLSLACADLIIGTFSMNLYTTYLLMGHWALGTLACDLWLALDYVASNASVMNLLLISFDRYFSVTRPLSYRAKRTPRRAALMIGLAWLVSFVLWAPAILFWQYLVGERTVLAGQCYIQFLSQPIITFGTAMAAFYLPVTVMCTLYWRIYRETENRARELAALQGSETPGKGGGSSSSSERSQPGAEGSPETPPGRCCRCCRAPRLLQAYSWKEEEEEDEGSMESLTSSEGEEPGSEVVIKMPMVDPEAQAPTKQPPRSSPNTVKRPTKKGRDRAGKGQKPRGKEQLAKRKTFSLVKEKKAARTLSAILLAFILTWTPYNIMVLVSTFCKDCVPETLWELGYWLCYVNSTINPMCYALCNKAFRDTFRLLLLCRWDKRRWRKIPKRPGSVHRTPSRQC
Nature of the test: Antagonist affinity at muscarinic M1 receptor in rabbit vas deferens. Format: functional, tissue-based. Conditions: Oryctolagus cuniculus, target entry is the homologue from another species. The method, boiled down:
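Field-stimulated (0.1 ms, 2 Hz, 10-15 V), contractions recorded isometrically after 1 h equilibration. Cumulative dose-response curves against p-Cl-McN-A-343 reference. Antagonists incubated 60 min before the repeat curve. Reported as pD2 (-log ED50) with intrinsic activity, or as pKb.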

The target of test [10] is T6, Muscarinic acetylcholine receptor M4 (Homo sapiens) (UniProt P08173).
T6 sequence (whole entry): T4 sequence (P08173 whole entry)
Nature of the test: Antagonist affinity at muscarinic M4 receptor in guinea pig lung strips. The note with it: Cavia porcellus, target entry is the homologue from another species. The test is classed as functional. The method, boiled down: as §2

Test [11] deals with T7, Muscarinic acetylcholine receptor M1 (Homo sapiens, UniProt P11229).
T7 sequence (P11229 whole entry): T5 sequence (whole entry)
Nature of the test: Binding affinity to cloned human muscarinic M1 receptor expressed in CHO cells. Format: cell-based. Conditions: for Log Ki: cho.

The structures appear in SMILES notation.

Muscarinic acetylcholine receptor M3, sequence (P20309 whole entry): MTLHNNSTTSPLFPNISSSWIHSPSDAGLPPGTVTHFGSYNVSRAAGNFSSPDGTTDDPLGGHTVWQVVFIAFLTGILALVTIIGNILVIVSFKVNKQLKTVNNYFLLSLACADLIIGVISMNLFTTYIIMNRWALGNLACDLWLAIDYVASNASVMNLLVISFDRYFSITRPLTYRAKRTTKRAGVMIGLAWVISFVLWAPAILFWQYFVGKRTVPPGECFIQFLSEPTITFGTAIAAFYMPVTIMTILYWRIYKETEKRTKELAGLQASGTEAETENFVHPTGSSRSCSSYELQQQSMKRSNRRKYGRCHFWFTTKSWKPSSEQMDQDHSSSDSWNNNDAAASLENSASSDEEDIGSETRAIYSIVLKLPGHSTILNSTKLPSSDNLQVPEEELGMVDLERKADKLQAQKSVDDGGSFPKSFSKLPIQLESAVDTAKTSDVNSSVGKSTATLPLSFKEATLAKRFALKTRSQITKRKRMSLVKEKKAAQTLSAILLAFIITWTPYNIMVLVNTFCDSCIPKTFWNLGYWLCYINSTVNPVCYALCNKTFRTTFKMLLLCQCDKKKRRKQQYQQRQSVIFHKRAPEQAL
Muscarinic acetylcholine receptor M3 (Cavia porcellus), sequence (Q8VH26 1-587): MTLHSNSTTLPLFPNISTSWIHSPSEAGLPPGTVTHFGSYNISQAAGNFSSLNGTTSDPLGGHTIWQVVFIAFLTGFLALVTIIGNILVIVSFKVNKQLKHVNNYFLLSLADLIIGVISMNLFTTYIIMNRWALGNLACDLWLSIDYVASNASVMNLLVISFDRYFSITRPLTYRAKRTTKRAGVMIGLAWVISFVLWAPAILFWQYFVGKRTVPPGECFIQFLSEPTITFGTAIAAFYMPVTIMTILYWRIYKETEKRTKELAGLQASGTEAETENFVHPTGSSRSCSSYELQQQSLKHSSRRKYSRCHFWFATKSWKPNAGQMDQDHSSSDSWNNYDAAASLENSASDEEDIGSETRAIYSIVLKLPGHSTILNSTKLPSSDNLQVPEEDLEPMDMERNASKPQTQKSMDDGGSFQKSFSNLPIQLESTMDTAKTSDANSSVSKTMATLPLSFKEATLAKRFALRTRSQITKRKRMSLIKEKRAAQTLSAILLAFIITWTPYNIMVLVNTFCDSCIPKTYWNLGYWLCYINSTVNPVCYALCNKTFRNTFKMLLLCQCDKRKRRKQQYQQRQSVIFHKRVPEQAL

As to `C[C@@H]1O[C@H]([C@@H]2CCCN2C)C[S@+]1[O-]`, the Ki is > 100 µM in [1]; 89.1 µM in [2]; > 100 µM in [6]; > 100 µM in test [7]; > 100 µM in [11]. The Activity in test [3] and in test [5] was 0 each time. Further, the pKb in [4], in test [8], in test [9] and in [10] was < 5 throughout.

`C[C@H]1O[C@@H]([C@H]2CCCN2C)C[S@+]1[O-]`: the Ki in test [1], in test [2], in test [6], in [7] and in test [11] was > 100 µM each time.

With `C[C@H]1O[C@@H]([C@@H]2CCC[N+]2(C)C)C[S@@+]1[O-]` (stereo in doubt; (+)-7), the Activity in test [3] and in test [5] was 0 in each case. For the same compound, the pKb in test [4], in test [8], in test [9] and in [10] was < 5 in each case.

Turning to `C[C@@H]1O[C@H]([C@H]2CCCN2C)C[S@@+]1[O-]`, the Ki in test [1], in test [2], in test [6], in [7] and in test [11] was > 100 µM in each case.

For the compound `C[C@H]1O[C@@H]([C@@H]2CCCN2C)C[S@+]1[O-]`, the Ki in [1] was > 100 µM; in [2], 87.1 µM; in test [6], > 100 µM; in test [7], > 100 µM; in test [11] it was > 100 µM. Also, the Activity in test [3] and in test [5] was 0 throughout. Besides, the pKb in [4], in [8], in [9] and in test [10] was < 5 in each case.

`C[C@H]1O[C@@H]([C@H]2CCCN2C)C[S@@+]1[O-]`: the Ki in test [1], in [2], in test [6], in [7] and in test [11] was > 100 µM each time.

Regarding `C[C@H]1O[C@@H]([C@@H]2CCC[N+]2(C)C)C[S@@+]1[O-].[I-]` (stereo in doubt; (-)-8), the “Log Ki” value in [1], in [7] and in test [11] was < -4 in each case. Also, the Ki in [2] and in test [6] was > 100 µM throughout.

With `C[C@@H]1O[C@H]([C@@H]2CCCN2C)C[S@@+]1[O-]`, the Ki in test [1], in test [2], in [6], in test [7] and in [11] was > 100 µM throughout. Besides, the Activity in test [3] and in test [5] was 0 in each case. For the same compound, the pKb in [4], in [8], in [9] and in [10] was < 5 in each case.

Take `C[C@H]1O[C@@H]([C@@H]2CCC[N+]2(C)C)C[S@+]1[O-]`: the inhibition constant Ki was > 100 µM in [1]; 77.6 µM in test [2]; > 100 µM in test [6]; > 100 µM in test [7]; > 100 µM in [11]. Also, the Activity in test [3] and in test [5] was 0 throughout. In addition, the pKb in test [4], in test [8], in test [9] and in test [10] was < 5 in each case.

Consider `C[C@@H]1O[C@H]([C@H]2CCC[N+]2(C)C)C[S@+]1[O-]`, for which the inhibition constant Ki in test [1], in test [2], in [6], in test [7] and in test [11] was > 100 µM in each case.

As for `C[C@H]1O[C@@H]([C@@H]2CCCN2C)C[S@@+]1[O-]`, the Ki in test [1], in test [2], in test [6], in test [7] and in test [11] was > 100 µM throughout.

For `C[C@@H]1O[C@H]([C@H]2CCCN2C)C[S@+]1[O-]`, the Ki in test [1], in test [2], in [6], in test [7] and in test [11] was > 100 µM in each case.

Regarding `C[C@H]1O[C@@H]([C@@H]2CCC[N+]2(C)C)C[S@@+]1[O-]` (stereo in doubt; (-)-8), the Activity in test [3] and in [5] was 0 throughout. Besides, the pKb in test [4], in [8], in [9] and in test [10] was < 5 each time.

With `C[C@H]1O[C@@H]([C@@H]2CCC[N+]2(C)C)C[S@@+]1[O-].[I-]` (stereo in doubt; (+)-7), the “Log Ki” value in test [1], in test [7] and in test [11] was < -4 throughout. The inhibition constant (Ki) in test [2] is 81.3 µM; in test [6] it was 57.5 µM.

As to `C[C@H]1O[C@@H]([C@@H]2CCC[N+]2(C)C)C[S@@+]1[O-]` (stereo in doubt; (-)-6) [listing 1 of 2 here], the Activity in test [3] and in [5] was 0 in each case. The pKb in test [4], in [8], in test [9] and in test [10] was < 5 each time.

As for `C[C@H]1O[C@@H]([C@@H]2CCC[N+]2(C)C)C[S@@+]1[O-]` (stereo in doubt; (-)-6) [listing 2 of 2 here], the Ki was > 100 µM in [1]; 28.8 µM in [2]; > 100 µM in [6]; > 100 µM in test [7]; > 100 µM in [11].

The record behind these values is ChEMBL document CHEMBL1138195, “Highly chiral muscarinic ligands: the discovery of (2S,2'R,3'S,5'R)-1-methyl-2-(2-methyl-1,3-oxathiolan-5-yl)pyrrolidine 3-sulfoxide methyl iodide, a potent, functionally selective, M2 partial agonist” (J Med Chem, 2006).
